# Measurements pooled from the literature.
# Matrix: plasma
SMILES,host,route,dose,notes,half-life
COC(=O)C(NC(=O)c1cn(CCCCCF)c2ccccc12)C(C)(C)C (stereo not drawn),male Sprague-Dawley rat,subcutaneous,100 µg/kg,,621 min
O=C(Nc1cccnn1)N1CCN([C@@H]2CCOc3cc(C(F)(F)F)ccc32)CC1,male Sprague-Dawley rat,oral,1 mg/kg,,330 min
[2H]C([2H])(c1cc(F)c(F)cc1F)n1c(=O)n(Cc2ncn(C)n2)c(=O)[nH]/c1=N\c1cc2cn(C)nc2cc1Cl,male Sprague-Dawley rat,oral,25 mg/kg,,250 min
CCCC[C@@H]1NC(=O)[C@H](Cc2ccc(O)cc2)NC(=O)[C@@H]2CCCN2C(=O)[C@H](CC(=O)O)NC(=O)[C@H](C)NC(=O)[C@H](Cc2ccccc2)NC(=O)[C@@H]2CSCCC(=O)N3CN(CN(C3)C(=O)CCSC[C@@H](C(=O)N[C@@H](CNC(=O)CCc3cn(CCOCCOCCOCCN(CCOCCOCCOCCC(=O)N[C@H]4CSCCC(=O)N5CN6CN(C5)C(=O)CCSC[C@H](NC(=O)[C@@H](CC(=O)O)NC(=O)[C@H](Cc5cccc7ccccc57)NC(=O)[C@@H]5CCCN5C4=O)C(=O)N[C@@H](CCSC)C(=O)N[C@@H](CCCCNC(=N)N)C(=O)N[C@@H](CC(=O)O)C(=O)N[C@@H](Cc4c[nH]c5ccccc45)C(=O)N[C@@H](CO)C(=O)N[C@@H]([C@@H](C)O)C(=O)N4CCC[C@H]4C(=O)N4C[C@H](O)C[C@H]4C(=O)N[C@@H](Cc4c[nH]c5ccccc45)C(=O)N[C@H](C(N)=O)CSCCC6=O)CCOCCOCCOCCn4cc(CCC(=O)NC[C@H](NC(=O)[C@@H]5CSCCC(=O)N6CN7CN(C6)C(=O)CCSC[C@H](NC(=O)[C@H](Cc6ccc(O)cc6)NC(=O)[C@@H]6CCCN6C(=O)[C@@H](C)NC(=O)[C@H](CCC(=O)O)NC(=O)[C@@H]6CCCN6C(=O)[C@H](CC(C)(C)C)NC(=O)[C@@H](NC(C)=O)CSCCC7=O)C(=O)N[C@@H](Cc6ccccc6)C(=O)N[C@@H](C)C(=O)N[C@@H](CC(=O)O)C(=O)N6CCC[C@H]6C(=O)N[C@@H](Cc6ccc(O)cc6)C(=O)N[C@@H](CCCC)C(=O)N5)C(N)=O)nn4)nn3)C(N)=O)NC1=O)C(=O)CCSC[C@H](NC(C)=O)C(=O)N[C@@H](CC(C)(C)C)C(=O)N1CCC[C@H]1C(=O)N[C@@H](CCC(=O)O)C(=O)N[C@H](C)C(=O)N1CCC[C@H]1C(=O)N[C@@H](Cc1ccc(O)cc1)C(=O)N2,rat,intravenous,2 mg/kg,,216 min
Cc1ncc(C)n2nc(/C=C/c3nc(N4CCCC4)cc(N4CCOCC4)n3)nc12,male Sprague-Dawley rat,intravenous,0.1 mg/kg,,276 min
O=C([O-])C(=O)[O-].[NH-][C@@H]1CCCC[C@H]1[NH-].[Pt+4] (relative stereo),rat,intravenous,5 mg/kg,,186 min
CN1CCN(Cc2ccc(NC(=O)c3cncc(C#Cc4cnc(N)c5ncccc45)c3)cc2C(F)(F)F)CC1,rat,intravenous,2 mg/kg,,204 min
CCCCCn1nc(C(=O)Nc2cccc3ccccc23)c2ccccc21,male Long-Evans rat,intraperitoneal,3 mg/kg,,324 min
N=c1c2c(-c3ccccc3)c(-c3ccccc3)n(Cc3ccccc3)c2ncn1[C@H]1CC[C@H](O)CC1,male Sprague-Dawley rat,intravenous,2 mg/kg,single dose,534 min
CC(=O)N[C@@H](C)C(=O)N[C@H]1CSSC[C@@H](C(=O)O)NC(=O)[C@H](Cc2ccccc2)NC(=O)[C@@H]2CCCN2C(=O)[C@H](Cc2c[nH]c3ccccc23)NC(=O)[C@H](CC(C)C)NC(=O)[C@H](CC(C)C)NC(=O)[C@H](CC(=O)O)NC(=O)[C@H](Cc2ccccc2)NC(=O)[C@H](Cc2c[nH]cn2)NC(=O)[C@H]([C@@H](C)O)NC(=O)[C@H](Cc2ccccc2)NC1=O,male Sprague-Dawley rat,intravenous,,,1.82 min
CCN1CC2(CCN(CCc3cc(F)ccc3F)CC2)O[C@H](C)C1=O,Wistar rat,intraperitoneal,3 mg/kg,single dose,20 min
Cn1cnc(Cn2c(=O)[nH]/c(=N\c3cc4cn(C)nc4cc3Cl)n(Cc3cc(F)c(F)cc3F)c2=O)n1,male Sprague-Dawley rat,oral,25 mg/kg,,232 min
CCCC[C@@H]1NC(=O)[C@H](Cc2ccc(O)cc2)NC(=O)[C@@H]2CCCN2C(=O)[C@H](CC(=O)O)NC(=O)[C@H](C)NC(=O)[C@H](Cc2ccccc2)NC(=O)[C@@H]2CSCCC(=O)N3CN(CN(C3)C(=O)CCSC[C@H](NC(C)=O)C(=O)N[C@@H](CC(C)(C)C)C(=O)N[C@@H](CCC(=O)O)C(=O)N[C@@H](CCC(=O)O)C(=O)N[C@H](CCCCNC(=O)CCc3cn(CCOCCOCCOCCN(CCOCCOCCOCCC(=O)N[C@H]4CSCCC(=O)N5CN6CN(C5)C(=O)CCSC[C@H](NC(=O)[C@@H](CC(=O)O)NC(=O)[C@H](Cc5cccc7ccccc57)NC(=O)[C@@H]5CCCN5C4=O)C(=O)N[C@@H](CCSC)C(=O)N[C@@H](CCCCNC(=N)N)C(=O)N[C@@H](CC(=O)O)C(=O)N[C@@H](Cc4c[nH]c5ccccc45)C(=O)N[C@@H](CO)C(=O)N[C@@H]([C@@H](C)O)C(=O)N4CCC[C@H]4C(=O)N4C[C@H](O)C[C@H]4C(=O)N[C@@H](Cc4c[nH]c5ccccc45)C(=O)N[C@H](C(N)=O)CSCCC6=O)CCOCCOCCOCCn4cc(CCC(=O)NCCCC[C@H]5NC(=O)[C@H](CCC(=O)O)NC(=O)[C@H](CCC(=O)O)NC(=O)[C@H](CC(C)(C)C)NC(=O)[C@@H](NC(C)=O)CSCCC(=O)N6CN7CN(C6)C(=O)CCSC[C@H](NC(=O)[C@H](Cc6ccc(O)cc6)NC(=O)[C@@H]6CCCN6C5=O)C(=O)N[C@@H](Cc5ccccc5)C(=O)N[C@@H](C)C(=O)N[C@@H](CC(=O)O)C(=O)N5CCC[C@H]5C(=O)N[C@@H](Cc5ccc(O)cc5)C(=O)N[C@@H](CCCC)C(=O)N[C@H](C(N)=O)CSCCC7=O)nn4)nn3)C(=O)N3CCC[C@H]3C(=O)N[C@@H](Cc3ccc(O)cc3)C(=O)N2)C(=O)CCSC[C@@H](C(N)=O)NC1=O,rat,intravenous,2 mg/kg,,126 min
[2H]C([2H])([2H])n1cc2cc(Nc3nc(=O)n(Cc4ncn(C)n4)c(=O)n3Cc3cc(F)c(F)cc3F)c(Cl)cc2n1,male Sprague-Dawley rat,oral,25 mg/kg,,203 min
Cl.Cl.O=C(CCN1CCCCC1)c1ccc(-c2ccc(C(=O)CCN3CCCCC3)cc2)cc1,Sprague-Dawley rat,intravenous,5 mg/kg,,4.8 min
